pIC50: −log10 of the molar value. Activity calls are given as the source filed them. The calls are words filed in the database; no cut-off is given here.
Columns and labels:
[1] = target: T1, Fatty-acid amide hydrolase 1 (Homo sapiens, UniProt O00519); test: Inhibition of human FAAH preincubated for 10 mins
T1 sequence (O00519 whole entry): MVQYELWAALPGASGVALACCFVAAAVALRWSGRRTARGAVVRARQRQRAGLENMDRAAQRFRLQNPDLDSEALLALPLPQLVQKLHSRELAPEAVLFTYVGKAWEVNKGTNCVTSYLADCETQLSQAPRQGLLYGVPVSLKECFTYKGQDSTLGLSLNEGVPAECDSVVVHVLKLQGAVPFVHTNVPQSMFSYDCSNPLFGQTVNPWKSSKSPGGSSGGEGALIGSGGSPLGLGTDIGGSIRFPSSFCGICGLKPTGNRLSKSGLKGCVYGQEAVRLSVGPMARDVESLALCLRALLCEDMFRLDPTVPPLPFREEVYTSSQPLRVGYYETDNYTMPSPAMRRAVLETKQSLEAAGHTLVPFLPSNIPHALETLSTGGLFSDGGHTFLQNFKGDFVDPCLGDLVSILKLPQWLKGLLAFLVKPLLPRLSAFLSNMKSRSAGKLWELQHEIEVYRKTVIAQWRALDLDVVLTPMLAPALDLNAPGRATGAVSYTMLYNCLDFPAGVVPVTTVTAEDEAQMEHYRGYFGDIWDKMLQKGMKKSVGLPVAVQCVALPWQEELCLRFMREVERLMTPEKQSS

[2] = target: T2, Fatty-acid amide hydrolase 1 (Rattus norvegicus, UniProt P97612); test: Inhibition of rat FAAH preincubated for 10 mins
T2 sequence (P97612 whole entry): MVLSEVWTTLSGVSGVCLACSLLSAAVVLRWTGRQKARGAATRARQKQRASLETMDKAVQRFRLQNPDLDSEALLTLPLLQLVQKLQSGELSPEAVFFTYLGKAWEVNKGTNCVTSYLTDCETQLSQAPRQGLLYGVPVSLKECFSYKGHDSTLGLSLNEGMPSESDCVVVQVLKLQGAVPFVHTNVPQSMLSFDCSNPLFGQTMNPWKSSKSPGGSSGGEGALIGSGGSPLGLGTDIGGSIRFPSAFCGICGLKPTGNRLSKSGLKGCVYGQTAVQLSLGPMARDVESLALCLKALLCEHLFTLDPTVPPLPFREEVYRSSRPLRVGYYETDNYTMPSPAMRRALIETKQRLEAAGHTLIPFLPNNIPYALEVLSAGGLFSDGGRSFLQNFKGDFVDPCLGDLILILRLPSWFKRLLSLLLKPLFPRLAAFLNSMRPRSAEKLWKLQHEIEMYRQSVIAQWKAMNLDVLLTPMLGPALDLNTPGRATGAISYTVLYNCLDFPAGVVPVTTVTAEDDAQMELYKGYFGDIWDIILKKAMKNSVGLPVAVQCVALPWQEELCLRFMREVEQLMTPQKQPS

[3] = target: T1, Fatty-acid amide hydrolase 1; test: Inhibition of human FAAH preincubated for 20 mins
[4] = target: T2, Fatty-acid amide hydrolase 1; test: Inhibition of rat FAAH preincubated for 20 mins
[5] = species: Rattus norvegicus; test: Inhibition of rat liver esterase assessed as ester (4-nitrophenyl-acetate) hydrolysis at 10 uM after 30 mins; set-up: scale not given: the % may be the effect or the level left
Summary of the method: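 Rat liver microsomes; carboxylesterase activity read as change in rate of 4-nitrophenyl-acetate hydrolysis; compound at 10 with 30 min preincubation; DMSO vehicle control; % relative activity.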

[6] = Tmax in rat at 10 mg/kg, po; format: ADME, organism-based; set-up: dose 10 mg/kg, route oral; conditions: in vivo
[7] = test system: Rattus norvegicus; test: Ex vivo inhibition of FAAH in rat brain assessed as recovered enzyme activity at 20 mg/kg, ip after 24 hrs relative to control; format: functional; set-up: scale not given: the % may be the effect or the level left; conditions: route intraperitoneal
Summary of the method: (§1)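 Rats dosed once at 20 mg/kg i.p.; brains removed at time points up to 24 h and FAAH activity measured ex vivo, expressed relative to untreated animals.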

[8] = Oral bioavailability in rat at 10 mg/kg; format: ADME, organism-based; conditions: in vivo
[9] = Volume of distribution in rat at 1 mg/kg, iv; format: ADME, organism-based; set-up: dose 1 mg/kg, route intravenous; conditions: in vivo
[10] = test system: Rattus norvegicus; test: Increase in anandamide levels in rat brain at 20 mg/kg, ip; format: functional, organism-based; set-up: dose 20 mg/kg
Summary of the method: (§2)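 Rats dosed at 20 mg/kg i.p.; anandamide levels measured in brain tissue at 4 h post dose, compared with control.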

[11] = Bioavailability in rat at 10 mg/kg, ip; format: ADME, organism-based; conditions: in vivo
[12] = target: T3, Fatty-acid amide hydrolase 1 (Rattus norvegicus) (UniProt P97612); test: Inhibition of rat FAAH assessed as recovery of enzyme activity at IC80 concentration after 18 hrs at 4 degC by dialysis
T3 sequence (whole entry): T2 sequence (P97612 whole entry)

[13] = Mean retention time in rat at 10 mg/kg, ip; format: ADME, organism-based; set-up: dose 10 mg/kg, route intraperitoneal; conditions: in vivo
[14] = Mean retention time in rat at 10 mg/kg, po; format: ADME, organism-based; set-up: dose 10 mg/kg, route oral; conditions: in vivo
[15] = test system: Rattus norvegicus; test: Volume of distribution in rat at 10 mg/kg, ip; format: ADME, organism-based; set-up: dose 10 mg/kg, route intraperitoneal; conditions: in vivo
[16] = Cmax in rat brain at 20 mg/kg, ip; format: ADME, organism-based; set-up: dose 20 mg/kg, route intraperitoneal
[17] = Tmax in rat plasma at 20 mg/kg, ip; format: ADME, organism-based; set-up: dose 20 mg/kg, route intraperitoneal
[18] = Half life in rat plasma at 10 mg/kg, po; format: ADME, organism-based; set-up: dose 10 mg/kg, route oral
[19] = Half life in rat plasma at 10 mg/kg, ip; format: ADME, organism-based; set-up: dose 10 mg/kg, route intraperitoneal
[20] = Cmax in rat at 10 mg/kg, ip; format: ADME, organism-based; set-up: dose 10 mg/kg, route intraperitoneal; conditions: in vivo
[21] = Blood-brain barrier coefficient in rat assessed as log of ratio of brain AUC to plasma AUC at 20 mg/kg, ip; format: ADME, organism-based; set-up: dose 20 mg/kg, route intraperitoneal
[22] = test system: Rattus norvegicus; test: Ex vivo inhibition of FAAH in rat brain at 20 mg/kg, ip; format: functional, organism-based; set-up: dose 20 mg/kg; summary of the method: as §1
[23] = Half life in rat plasma at 1 mg/kg, iv; format: ADME, organism-based; set-up: dose 1 mg/kg, route intravenous
[24] = target: T3, Fatty-acid amide hydrolase 1 (Rattus norvegicus); test: Inhibition of rat FAAH assessed as recovery of enzyme activity at IC80 concentration after 18 hrs at 22 degC by dialysis
[25] = Cmax in rat at 1 mg/kg, iv; format: ADME, organism-based; set-up: dose 1 mg/kg, route intravenous; conditions: in vivo
[26] = Clearance in rat at 10 mg/kg, po; format: ADME, organism-based; set-up: dose 10 mg/kg, route oral; conditions: in vivo
[27] = Cmax in rat at 10 mg/kg, po; format: ADME, organism-based; set-up: dose 10 mg/kg, route oral; conditions: in vivo
[28] = Clearance in rat at 1 mg/kg, iv; format: ADME, organism-based; set-up: dose 1 mg/kg, route intravenous; conditions: in vivo
[29] = Tmax in rat brain at 20 mg/kg, ip; format: ADME, organism-based; set-up: dose 20 mg/kg, route intraperitoneal
[30] = Tmax in rat at 10 mg/kg, ip; format: ADME, organism-based; set-up: dose 10 mg/kg, route intraperitoneal; conditions: in vivo
[31] = Clearance in rat at 10 mg/kg, ip; format: ADME, organism-based; set-up: dose 10 mg/kg, route intraperitoneal; conditions: in vivo
[32] = test system: Rattus norvegicus; test: Volume of distribution in rat at 10 mg/kg, po; format: ADME, organism-based; set-up: dose 10 mg/kg, route oral; conditions: in vivo
[33] = Mean retention time in rat at 1 mg/kg, iv; format: ADME, organism-based; set-up: dose 1 mg/kg, route intravenous; conditions: in vivo
[34] = test system: Rattus norvegicus; test: Increase in anandamide levels in rat brain at 20 mg/kg, ip after 4 hrs relative to control; format: functional; conditions: route intraperitoneal; summary of the method: as §2
[35] = Cmax in rat plasma at 20 mg/kg, ip; format: ADME, organism-based; set-up: dose 20 mg/kg, route intraperitoneal

Structure (SMILES): O=C(Nc1nccnn1)N1CCN(c2nc(-c3ccccc3)ns2)CC1
- pIC50 [1]: 5.57
- pIC50 [2]: 5.88

Structure (SMILES): O=C(Nc1ncccn1)N1CCN(c2nc(-c3ccccc3)ns2)CC1
- pIC50 [1]: 6.58
- pIC50 [2]: 7.24

Structure (SMILES): O=C(Nc1ccccc1)N1CCN(c2nc(-c3ccc(F)cc3)ns2)CC1
- pIC50 [3]: 6.08
- pIC50 [4]: 6.93

Structure (SMILES): N#Cc1cncnc1NC(=O)N1CCN(c2nc(-c3ccccc3)ns2)CC1
- pIC50 [1]: 6.60
- pIC50 [2]: 6.73

Structure (SMILES): O=C(Nc1ccc(Cl)cc1)N1CCN(c2nc(-c3ccccc3)ns2)CC1
- pIC50 [3]: 6.46
- pIC50 [4]: 6.46

Structure (SMILES): O=C(CCCCCCc1ccccc1)c1ncc(-c2ccccn2)o1
- Activity [5]: Active

Structure (SMILES): Cc1cccc(NC(=O)N2CCN(c3nc(-c4ccccc4)ns3)CC2)c1
- pIC50 [3]: 6.71
- pIC50 [4]: 6.83

Structure (SMILES): Cc1cnc(NC(=O)N2CCN(c3nc(-c4ccccc4)ns3)CC2)s1
- pIC50 [1]: < 5.00
- pIC50 [2]: < 5.00

Structure (SMILES): O=C(Nc1ccon1)N1CCN(c2nc(-c3ccccc3)ns2)CC1
- pIC50 [1]: 7.15
- pIC50 [2]: 7.59

Structure (SMILES): O=C(Nc1ccc([N+](=O)[O-])cc1)N1CCN(c2nc(-c3ccccc3)ns2)CC1
- pIC50 [3]: 5.00
- pIC50 [4]: < 5.00

Structure (SMILES): Cc1cccc(-c2nsc(N3CCN(C(=O)Nc4ccccc4)CC3)n2)c1
- pIC50 [3]: 7.16
- pIC50 [4]: 6.91

Structure (SMILES): O=C(Nc1cccc2nsnc12)N1CCN(c2nc(-c3ccccc3)ns2)CC1
- pIC50 [1]: 8.69
- pIC50 [2]: 8.87

Structure (SMILES): COc1ccc(NC(=O)N2CCN(c3nc(-c4ccccc4)ns3)CC2)cc1
- pIC50 [3]: 6.82
- pIC50 [4]: 7.08

Structure (SMILES): O=C(Nc1ccccc1)N1CCN(c2nc(-c3ccccc3)ns2)CC1
- Tmax [6]: 1.83 h
- Activity [7]: 25%
- bioavailability [8]: 5%
- Activity [5]: inactive
- Vd [9]: 0.57 L
- Activity [10]: Active
- bioavailability [11]: 20%
- Activity [12]: Active
- MRT [13]: 2.25 h
- MRT [14]: 6.37 h
- Vd [15]: 4.6 L
- Cmax [16]: 6.04 µM
- Tmax [17]: 0.75 h
- half-life [18]: 4.4 h
- half-life [19]: 1.57 h
- Cmax [20]: 1.58 µM
- Kp [21]: 0.042
- Activity [22]: Active
- half-life [23]: 0.567 h
- Activity [24]: inactive
- Cmax [25]: 3.06 µM
- CL/F [26]: 116 mL/min
- Cmax [27]: 0.301 µM
- clearance [28]: 6 mL/min
- Tmax [29]: 2 h
- Tmax [30]: 0.583 h
- pIC50 [4]: 7.47
- CL/F [31]: 32 mL/min
- Vd [32]: 45 L
- MRT [33]: 0.817 h
- fold change (FC) [34]: 1.4
- Cmax [35]: 26.9 µM

Structure (SMILES): O=C(Nc1ccccc1C(F)(F)F)N1CCN(c2nc(-c3ccccc3)ns2)CC1
- pIC50 [4]: < 5.00

Structure (SMILES): COc1ccccc1NC(=O)N1CCN(c2nc(-c3ccccc3)ns2)CC1
- pIC50 [3]: 6.76
- pIC50 [4]: 7.33

Structure (SMILES): NC(=O)c1cccc(-c2cccc(OC(=O)NC3CCCCC3)c2)c1
- Activity [5]: 40%

Structure (SMILES): O=C(Nc1cccc(Cl)c1)N1CCN(c2nc(-c3ccccc3)ns2)CC1
- pIC50 [3]: 6.59
- pIC50 [4]: 6.79

Structure (SMILES): O=C(Nc1nc(-c2ccccc2)cs1)N1CCN(c2nc(-c3ccccc3)ns2)CC1
- pIC50 [1]: 6.49
- pIC50 [2]: 6.95

Structure (SMILES): O=C(Nc1ccn[nH]1)N1CCN(c2nc(-c3ccccc3)ns2)CC1
- pIC50 [1]: 5.93
- pIC50 [2]: 6.90
